We go through 21 molecules from ChEMBL document CHEMBL4177714, “Assessment of a pretomanid analogue library for African trypanosomiasis: Hit-to-lead studies on 6-substituted 2-nitro-6,7-dihydro-5H-imidazo[2,1-b][1,3]thiazine 8-oxides” (Bioorg Med Chem Lett, 2018).

Each structure is given as a SMILES string. ≈ marks a conversion by molar mass, not a printed value. A value given as a limit tells only on which side of the number the result lay.

Data set [1] is described as follows: Selectivity index, ratio of IC50 for cytotoxicity against mouse L929 cells to IC50 for antitrypanosomal activity against Trypanosoma brucei brucei 427 bloodstream forms. The conditions noted are these: read-out: Ratio IC50. Type of data set: toxicity, cell-based.
Data set [2] in a line: Apparent permeability in MDCK2-MDR1 cells at 3 uM incubated over 150 mins at 37 degC by LC-MS/MS method. Type of data set: ADME, cell-based, Canis lupus familiaris. Particulars: dog, MDCK-MDR1. The gist of the method:
(§1)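 MDCK-MDR1 monolayer, apical-to-basolateral transport of compound at 3 μM, run with and without P-gp inhibitor GF120918 (2 μM). Apparent permeability (Papp) recorded; absorption quotient AQ = (Papp+918 − Papp)/Papp+918. Propranolol served as CNS-positive reference.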

The subject of another data set is Mus musculus. In words: Time duration during which drug level in brain stays at or above MIC for antitrypanosomal activity against Trypanosoma brucei brucei TREU 667 infected in Webster mouse at 25 mg/kg, po bid. The format is ADME, organism-based. Particulars: in vivo.
Data set [3] in a line: Half life in mouse liver S9 subcellular fraction. Type of data set: ADME. The gist of the method:
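Metabolic stability: compounds incubated 1 h with CD-1 mouse liver S9 subcellular fractions; half-life derived.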

A short description of data set [4]: Absorption quotient in MDCK2-MDR1 cells assessed as (Papp + GF120918 - Papp)/(Papp + GF120918) ratio at 3 uM incubated over 150 mins at 37 degC in presence of P-gp inhibitor GF120918 by LC-MS/MS method. The conditions noted are these: dog, mdck-mdr1, 2.5 h. Type of data set: ADME, cell-based, Canis lupus familiaris. A digest of the protocol:
as §1

Data set [5] in a line: Selectivity index, ratio of IC50 for cytotoxicity against human MRC5 cells to IC50 for antitrypanosomal activity against Trypanosoma brucei brucei 427 bloodstream forms. Type of data set: toxicity, cell-based. Particulars: read-out: Ratio IC50. The gist of the method: (§2)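 IC50 for growth inhibition of T. b. brucei 427, with cytotoxicity measured against human lung fibroblasts (MRC-5). Means of two or more independent experiments. Selectivity index is MRC-5 IC50 over T. b. brucei IC50.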

A short description of data set [6]: Ratio of drug level in brain to plasma in CD1 mouse at 78 mg/kg, po after 0.25 to 24 hrs by LC-MS/MS method. The format is ADME, organism-based. The conditions noted are these: read-out: BPR.
The subject of data set [7] is Trypanosoma brucei brucei. In words: Antitrypanosomal activity against Trypanosoma brucei brucei 427 bloodstream forms. The format is functional, organism-based. The gist of the method: as §2
The test system of data set [8] is Trypanosoma brucei brucei. In words: Antitrypanosomal activity against Trypanosoma brucei brucei TREU 667 infected in Swiss Webster mouse assessed as infection cure rate at 25 mg/kg, po qd for 7 days starting 21 days post-infection (reference value: 0%). The format is functional.
Data set [9] deals with Trypanosoma brucei brucei. In words: Antitrypanosomal activity against Trypanosoma brucei brucei TREU 667 infected in Swiss Webster mouse assessed as mean relapse time at 10 mg/kg, ip administered as single dose on day 21 post-infection (reference value: 31 days). Type of data set: functional. A digest of the protocol: (§3)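 CNS (stage 2) model: mice infected with T. b. brucei TREU 667. Berenil given as a single i.p. dose of 10 mg/kg on day 4 or on day 21 post-infection. Cure rate and mean relapse time recorded against vehicle-treated controls.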

Data set [10] concerns Trypanosoma brucei brucei. Kind of data set: Antitrypanosomal activity against Trypanosoma brucei brucei TREU 667 infected in Swiss Webster mouse assessed as infection cure rate at 10 mg/kg, ip administered as single dose on day 4 post-infection (reference value: 0%). Type of data set: functional. A digest of the protocol: as §3
For data set [11], the system named is Trypanosoma brucei brucei. In words: Antitrypanosomal activity against Trypanosoma brucei brucei TREU 667 infected in Swiss Webster mouse assessed as infection cure rate at 10 mg/kg, ip administered as single dose on day 21 post-infection (reference value: 0%). The format is functional. The gist of the method: as §3
For data set [12], the system named is Trypanosoma brucei brucei. In words: Antitrypanosomal activity against Trypanosoma brucei brucei TREU 667 infected in Swiss Webster mouse assessed as infection cure rate at 200 mg/kg, po qd for 5 days. Type of data set: functional.

Take `O=[N+]([O-])c1cn2c(n1)OC[C@@H](OCC#Cc1ccc(-c3ccc(C(F)(F)F)cc3)cn1)C2`: the selectivity ratio in data set [1] is greater than 19. Also, the Papp A→B (as a rule, the apparent permeability from the apical to the basolateral side of a cell layer) at 2.5 h, 3 µM in data set [2] was found to be 3.5 ×10⁻⁶ cm/s. For `O=[N+]([O-])c1cn2c(n1)OC[C@@H](Oc1cc(-c3ccc(C(F)(F)F)nc3)ccn1)C2`, in [1], the selectivity ratio is greater than 3.6. In turn, `O=C(Nc1ccc2c(c1)B(O)OC2)c1ccc(F)cc1C(F)(F)F` displayed a Time in the data set with Mus musculus of 12 h. With `O=[N+]([O-])c1cn2c(n1)OCC(COc1ccc(-c3ccc(OC(F)(F)F)cc3)nc1)C2` (stereo not given), the selectivity ratio in data set [1] is greater than 12. Further, the apparent permeability from apical to basolateral (Papp A→B) at 2.5 h, 3 µM in data set [2] amounted to 7.4 ×10⁻⁶ cm/s. As for `O=[N+]([O-])c1cn2c(n1)OCC(COc1ccc(-c3ccc(C(F)(F)F)cc3)nc1)C2` (stereo not given), in [1], the selectivity ratio was greater than 36. In addition, in [2], the Papp A→B at 2.5 h, 3 µM was found to be 11.7 ×10⁻⁶ cm/s. `CC1(COCc2ccc(OCc3ccccc3)cc2)Cn2cc([N+](=O)[O-])nc2[S+]1[O-]` (stereo not given): the selectivity ratio in data set [1] was greater than 77. The t1/2 in data set [3] is given as 50 min. In the case of `COc1ccc(-c2ccc(O[C@@H]3COc4nc([N+](=O)[O-])cn4C3)nc2)cn1`, the selectivity ratio in [1] is greater than 3.7.

With `O=[N+]([O-])c1cn2c(n1)OC[C@@H](OCCCc1ccc(-c3ccc(Oc4ccc(C(F)(F)F)cc4)cc3)cc1)C2`, the selectivity ratio in [1] is greater than 43. For `CC1(COCc2ccc(OCc3ccccc3)cc2)Cn2cc([N+](=O)[O-])nc2S1` (stereo not given), the selectivity ratio in [1] is greater than 4.5. In addition, in data set [3], the t1/2 is recorded as 31 min. The Ratio in data set [4] is recorded as 0. For the molecule `O=[N+]([O-])c1cn2c(n1)SC(COCc1ccc(OCc3ccccc3)cc1)C2` (stereo not given), the selectivity ratio in data set [1] was greater than 22. Besides, in [3], the t1/2 came to 67 min. On to `O=[N+]([O-])c1cn2c(n1)[S@+]([O-])C[C@@H](OCc1ccc(OC(F)(F)F)cc1)C2`, for which the selectivity ratio in data set [1] is greater than 143. On to `O=[N+]([O-])c1cn2c(n1)[S+]([O-])CC(OCc1ccc(-c3ccc(OC(F)(F)F)cc3)cn1)C2` (stereo not given), for which the selectivity ratio in data set [5] is greater than 500.

Consider `CN1CC(OCc2ccc(OCc3ccccc3)cc2)Cn2nc([N+](=O)[O-])cc21` (stereo not given), for which the selectivity ratio in data set [1] was greater than 3.3. This molecule registered a t1/2 in data set [3] of 38 min. On to `O=[N+]([O-])c1cn2c(n1)[S+]([O-])CC(OCc1ccc(OC(F)(F)F)cc1)C2` (stereo not given), for which the selectivity ratio in data set [1] was greater than 63. With `O=[N+]([O-])c1cn2c(n1)[S+]([O-])CC(OCc1ccc(OCc3ccccc3)cc1)C2` (stereo not given), the selectivity ratio in data set [1] was greater than 667. Same read-out and setting: under `O=[N+]([O-])c1cn2c(n1)S(=O)(=O)CC(OCc1ccc(OC(F)(F)F)cc1)C2` (stereo not given) stands greater than 11. For the molecule `O=[N+]([O-])c1cn2c(n1)S(=O)(=O)CC(OCc1ccc(OCc3ccccc3)cc1)C2` (stereo not given), the selectivity ratio in [1] is greater than 303. In data set [2], the Papp A→B at 2.5 h, 3 µM is 3.69 ×10⁻⁶ cm/s. With `O=[N+]([O-])c1cn2c(n1)OC[C@@H](NCc1ccc(OC(F)(F)F)cc1)C2`, in data set [1], the selectivity ratio was greater than 13. Moreover, the Kp in data set [6] is 2 to 3. Consider `CC1(C)OB(O)c2cc(NC(=O)c3ccc(F)cc3C(F)(F)F)ccc21` [ACOZIBOROLE], for which the IC50 (as a rule, the concentration that gives 50% inhibition) in data set [7] came to 0.29 µg/mL (≈ 0.79 µM). Also, in data set [8], the Activity is on record as 100%. In the data set on Mus musculus, this molecule gave a Time of 24 h. As for `CC(=O)NCC(=O)O.CC(=O)NCC(=O)O.N=C(N)c1ccc(/N=N/Nc2ccc(C(=N)N)cc2)cc1` [DIMINAZENE DIACETURATE], the Time in [9] turned out to be 41 days. Besides, the Activity in data set [10] is reported as 100%; in data set [11], 0%. For `CSc1ccc(OCc2ncc([N+](=O)[O-])n2C)cc1` [FEXINIDAZOLE], in data set [12], the Activity was determined as 88%.
